Measured values taken from ChEMBL document CHEMBL1127075, “Structural modification of 5-aryl-2,3-dihydroimidazo[2,1-a]isoquinoline platelet activating factor receptor antagonists” (J Med Chem, 1993).

How the values were obtained:
Cavia porcellus [1] = experiment: In vivo PAF induced hemoconcentration tested in guinea pig at 20 mg/kg dose; assay type: functional
Outline: (§1)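 Anesthetized guinea pigs given compound po in H2O at 20 mg/kg, 2 h before iv PAF (0.05 mg/kg); percent inhibition of bronchoconstriction (Konzett-Rosler) or hemoconcentration, three to five animals.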

Cavia porcellus [2] = experiment: In vivo PAF induced bronchoconstriction tested in guinea pig at 20 mg/kg dose; assay type: functional; outline: as §1
[3] = target: Platelet-activating factor receptor (Homo sapiens, UniProt P25105); experiment: In vitro PAF antagonistic activity by determining [3H]PAF binding to the PAF-receptor of human platelets
Platelet-activating factor receptor, sequence (P25105 whole entry): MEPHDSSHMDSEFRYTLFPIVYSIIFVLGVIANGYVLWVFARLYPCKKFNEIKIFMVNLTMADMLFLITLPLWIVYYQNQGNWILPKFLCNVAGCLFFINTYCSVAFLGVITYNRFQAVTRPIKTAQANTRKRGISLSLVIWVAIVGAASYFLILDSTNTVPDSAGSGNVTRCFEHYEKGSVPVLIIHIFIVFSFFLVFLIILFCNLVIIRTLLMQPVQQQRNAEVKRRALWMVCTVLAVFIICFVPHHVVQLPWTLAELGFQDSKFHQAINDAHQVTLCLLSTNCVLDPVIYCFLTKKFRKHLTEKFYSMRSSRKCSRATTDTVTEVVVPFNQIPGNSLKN
Outline: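 Human platelets incubated with [3H]PAF; free ligand removed by centrifugation, bound radioactivity counted 1 min by liquid scintillation. Specific binding = total minus nonspecific binding (0.37 mM unlabeled PAF).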

Cavia porcellus [4] = experiment: In vivo PAF induced hemoconcentration tested in guinea pig; assay type: functional
Outline: (§2)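 Anesthetized guinea pigs, compound given po in H2O 2 h before iv PAF challenge (0.05 mg/kg); bronchoconstriction (Konzett-Rosler) and hemoconcentration measured. ED50 from dose-response curves, at least five doses, four to seven animals per dose.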

Cavia porcellus [5] = experiment: In vivo PAF induced bronchoconstriction tested in guinea pig; assay type: functional; outline: as §2

Q: Which results are given for `COc1cc(CCc2ccc(C3=Cc4ccccc4C4=NCC(C)(C)CN34)cc2)cc(OC)c1OC`?
A: inhibition in vivo at 20 mg/kg (Cavia porcellus [1]): 23%; inhibition in vivo at 20 mg/kg (Cavia porcellus [2]): 17%; IC50 [3]: 500 nM

Q: Which IC50 [3] does the source give for `COc1cc(CCc2ccc(-c3cc4ccccc4c4nccn34)cc2)cc(OC)c1OC` here?
A: 89000 nM

Q: With `COc1cc(CCc2ccc(C3=Cc4ccsc4C4=NCCN34)cc2)cc(OC)c1OC` as the compound, how does the ED50 (Cavia porcellus [4]) read?
A: 1.1 mg/kg

Q: What about the IC50 [3] of the same compound?
A: 10 nM

Q: And the ED50 (Cavia porcellus [5])?
A: 0.8 mg/kg

Q: For `COc1cc(CCc2ccc(C3=Cc4ccccc4C4=NC(C)(C)CN34)cc2)cc(OC)c1OC`, which inhibition in vivo at 20 mg/kg (Cavia porcellus [1]) is on record?
A: 17.9%

Q: And the inhibition in vivo at 20 mg/kg (Cavia porcellus [2])?
A: 24%

Q: And the IC50 [3]?
A: 60 nM

Q: With `COc1cc(CCc2ccc(-c3cc4ccccc4c4nnc(C)n34)cc2)cc(OC)c1OC` as the compound, how does the IC50 [3] read?
A: 9500 nM

Q: How did the ED50 (Cavia porcellus [4]) turn out when `COc1cc(CCc2ccc(C3=Nc4ccccc4C4=NCCN34)cc2)cc(OC)c1OC` was run?
A: 31.9 mg/kg

Q: And the IC50 [3]?
A: 1140 nM

Q: And the ED50 (Cavia porcellus [5])?
A: 31.4 mg/kg

Q: With `COc1cc(CCc2ccc(C3=Cc4ccccc4C4=NCCCN34)cc2)cc(OC)c1OC` as the compound, how does the ED50 (Cavia porcellus [4]) read?
A: 3 mg/kg

Q: What about the IC50 [3] of the same compound?
A: 40 nM

Q: What about the ED50 (Cavia porcellus [5]) of the same compound?
A: 4.7 mg/kg

Q: `COc1cc(CCc2ccc(C3=Cc4ccccc4C4=NC(C)CN34)cc2)cc(OC)c1OC` (stereo unspecified) was tested. Which ED50 (Cavia porcellus [4]) did it give?
A: 10 mg/kg

Q: What about the IC50 [3] of the same compound?
A: 220 nM

Q: And the ED50 (Cavia porcellus [5])?
A: 16 mg/kg

Q: `COc1cc(CCc2ccc(-c3cc4ccccc4c4nc(C)cn34)cc2)cc(OC)c1OC` was tested. Which IC50 [3] did it give?
A: 35000 nM

Q: Which ED50 (Cavia porcellus [4]) does the source give for `COc1cc(CCc2ccc(C3=Cc4ccccc4C4=NCCN34)cc2)cc(OC)c1OC` here?
A: 5 mg/kg

Q: And the ED50 (Cavia porcellus [5])?
A: 4.2 mg/kg

Q: `COc1cc(CCc2ccc(C3=Cc4oc(C)cc4C4=NCCN34)cc2)cc(OC)c1OC` was tested. Which ED50 (Cavia porcellus [4]) did it give?
A: 10 mg/kg

Q: What about the IC50 [3] of the same compound?
A: 50 nM

Q: And the ED50 (Cavia porcellus [5])?
A: > 10 mg/kg
